This is an account of results in paper PMC3018326 (Proteins, 2010).

One may read the pKd as −log10 of the Kd, conventionally taken in molar units. Read a high pKd as a low Kd.

pKd: −log10 of the molar value.

The assay addresses T1, TcFPPS (Trypanosoma cruzi, UniProt Q95WL3).
T1 sequence (Q95WL3 1-362): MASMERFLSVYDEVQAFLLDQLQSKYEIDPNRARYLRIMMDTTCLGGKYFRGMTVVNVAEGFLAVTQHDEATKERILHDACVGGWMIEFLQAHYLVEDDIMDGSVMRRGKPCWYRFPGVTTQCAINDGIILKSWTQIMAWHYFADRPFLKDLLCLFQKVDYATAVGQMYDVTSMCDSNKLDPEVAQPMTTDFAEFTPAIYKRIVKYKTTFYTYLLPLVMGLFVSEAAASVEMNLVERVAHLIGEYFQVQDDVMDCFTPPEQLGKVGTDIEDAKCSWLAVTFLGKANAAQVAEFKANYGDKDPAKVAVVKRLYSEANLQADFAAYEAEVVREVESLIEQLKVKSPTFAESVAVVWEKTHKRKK
The assay can be described thus: isothermal titration calorimetry, two-sequential-site fit. The format is binding. The method, boiled down:
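TcFPPS carried an N-terminal His-tag, was expressed in E. coli BL21(DE3), and was purified by Ni-affinity and gel filtration. Protein at 22.5 μM was dialyzed into 20 mM HEPES pH 7.5, 1 M NaCl, 2 mM MgCl2, 2 mM TCEP. Test compound at 250 μM in the same buffer was injected (10 μL) every 300 s at 26°C. Dilution heats were subtracted and the first injection excluded. Isotherms were fitted to a two-sequential-site model.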
(Isothermal titration calorimetry measures the heat released or taken up as one component is titrated into another.)
Consider `O=P(O)(O)C(O)(Cc1cnc2ccccn12)P(=O)(O)O` [261A, minodronate], for which the pKd was 7.96.

Regarding `O=P(O)(O)C(O)(Cc1cccnc1)P(=O)(O)O` [Ris, risedronate], the pKd is 7.18.

The molecule `O=P(O)(O)C(O)(Cn1ccnc1)P(=O)(O)O` [91B, zoledronate] showed a pKd of 7.54.
